This passage reports MIC and Stimulation results from ChEMBL document CHEMBL1125098, “Lipophilic 1,3-xylyl-21-crown-6 macrocyclic polyether 2-carboxylic acids as biological mimics of the ionophore antibiotics” (1990).

Structures are written as SMILES. Values after ≈ are worked out from the molar mass of the structure shown. Bounds are passed on as bounds.

The subject of experiment [1] is Clostridium perfringens. Put plainly: Antibacterial activity was determined against Clostridium perfringens 10A002. It counts as functional. Summed up: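 Agar dilution MIC on BHI agar, twelve 2-fold dilutions of drug starting at 200 μg/mL. Overnight BHI broth cultures (37 °C) diluted 100-fold; about 10000–20000 cells spotted per point by multiple inoculator. Plates read after 18 h at 37 °C, single colonies disregarded. Incubated anaerobically under 80% N₂, 10% CO₂, 10% H₂ in an anaerobic chamber.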

Experiment [2] is described as follows: Antibacterial activity against Streptococcus equi 02I001. In kind it is functional. Summed up: (§1)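 Agar dilution MIC on BHI agar: overnight BHI broth cultures (37 °C) diluted 100-fold, ~10000–20000 cells spotted by multiple inoculator; twelve 2-fold dilutions starting at 200 μg/mL; plates read after 18 h at 37 °C, single colonies disregarded. Compounds tested as macrocyclic carboxylate salts.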

The nature of experiment [3]: Antibacterial activity Streptococcus zooepidemicus 02H001. In kind it is functional, Streptococcus equi subsp. zooepidemicus. The note with it: Streptococcus equi. A digest of the protocol:
as §1

Experiment [4] is filed under the species Bos taurus. Put plainly: In vitro rumen propionic acid test procedure, 50 ug/mL. In kind it is functional. Summed up: (§2)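 Filtered rumen fluid (10 mL) with 400 mg substrate (68% corn starch, 17% cellulose, 15% extracted soybean meal) and pH 6.8 buffer, compound at 50 or 20 μg/mL; N2-gassed, shaken at 39 °C ~6 h, triplicate. Stopped with metaphosphoric acid, then GLC peak heights of acetic/propionic/butyric acids; response expressed relative to monensin at 10 μg/mL versus untreated controls.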

The test system of experiment [5] is Staphylococcus aureus. Put plainly: Antibacterial activity against Staphylococcus aureus 01A005. In kind it is functional. Summed up: as §1
The species named for experiment [6] is Bos taurus. The experiment can be described thus: In vitro rumen propionic acid test procedure, 20 ug/mL. It counts as functional. Summed up: as §2

With `O=C(O)c1c2cccc1COCCOCCOc1ccccc1OCCOCCOC2`, the MIC in experiment [1], in experiment [2], in experiment [3] and in experiment [5] was over 200 µg/mL in each case. Moreover, in experiment [4], the Stimulation came out at 0.2%.

For `CCCCCCCCCCCc1ccc2c(c1)OCCOCCOCc1cccc(c1C(=O)O)COCCOCCO2`, the Stimulation is 0.46% in experiment [6] and 0.82% in experiment [4]. Besides, the MIC in experiment [1] was found to be 3.12 µg/mL (≈ 5.32 µM); in experiment [2], 1.56 µg/mL (≈ 2.66 µM); in experiment [3], 1.56 µg/mL (≈ 2.66 µM); in experiment [5], 1.56 µg/mL (≈ 2.66 µM).

With `CC(C)(C)CC(C)(C)c1ccc2c(c1)OCCOCCOCc1cccc(c1C(=O)O)COCCOCCO2`, the Stimulation in experiment [6] amounted to 0.4%; in experiment [4], 1.02%. Moreover, the MIC in experiment [1], in experiment [2], in experiment [3] and in experiment [5] was 25 µg/mL (≈ 45.9 µM) throughout.

Consider `COCc1cc(C(C)(C)CC(C)(C)C)cc2c1OCCOCCOCc1cc(C(C)(C)C)cc(c1C(=O)O)COCCOCCO2`, for which the Stimulation in experiment [6] came out at 0.2%; in experiment [4], 0.64%. Also, the MIC in experiment [1] came to 25 µg/mL (≈ 38.8 µM); in experiment [2] it was 12.5 µg/mL (≈ 19.4 µM); in experiment [3] it was 25 µg/mL (≈ 38.8 µM); in experiment [5] it was 12.5 µg/mL (≈ 19.4 µM).

`CC(C)(C)c1ccc(OCC2COc3ccccc3OCCOCCOCCOCc3cc(C(C)(C)C)cc(c3C(=O)O)CO2)cc1` (configuration not stated): the results for the Stimulation in experiment [6] and in experiment [4] were 0.6% and 1.06%, respectively. Also, the MIC worked out at 1.56 µg/mL (≈ 2.4 µM) in experiment [1], 1.56 µg/mL (≈ 2.4 µM) in experiment [2], 3.12 µg/mL (≈ 4.79 µM) in experiment [3] and 1.56 µg/mL (≈ 2.4 µM) in experiment [5].

Consider `COc1cc2c(C(=O)O)c(c1)COCCOCCOc1c(C)cc(C(C)(C)CC(C)(C)C)cc1OCCOCCOC2`, for which the Stimulation in experiment [6] is 0.04%; in experiment [4] it was 0.42%. Further, the MIC worked out at 25 µg/mL (≈ 42.5 µM) in experiment [2], 25 µg/mL (≈ 42.5 µM) in experiment [3] and 50 µg/mL (≈ 84.9 µM) in experiment [5].

As for `CC(C)(C)CC(C)(C)c1ccc2c(c1)OCCOCCOCc1cc(C(C)(C)C)cc(c1C(=O)O)COCCOCCO2`, the Stimulation in experiment [6] is 0.64%; in experiment [4], 0.97%. Also, the MIC in experiment [1] was 6.25 µg/mL (≈ 10.4 µM); in experiment [2] it was 6.25 µg/mL (≈ 10.4 µM); in experiment [3], 6.25 µg/mL (≈ 10.4 µM); in experiment [5], 12.5 µg/mL (≈ 20.8 µM).

For `CC(C)(C)c1cc2c(C(=O)O)c(c1)COC(COc1ccccc1)COc1ccccc1OCCOCCOCCOC2` (configuration not stated), the Stimulation in experiment [6] came to 0%. Besides, the MIC was 25 µg/mL (≈ 42 µM) in experiment [1], 25 µg/mL (≈ 42 µM) in experiment [2], 50 µg/mL (≈ 84.1 µM) in experiment [3] and 25 µg/mL (≈ 42 µM) in experiment [5].

As for `CC(C)(C)CC(C)(C)c1ccc2c(c1)OCCOCCOCCOCc1cc(C(C)(C)C)cc(c1C(=O)O)COCCOCCOCCO2`, the Stimulation was determined as 0.4% in experiment [6] and 0.52% in experiment [4]. The MIC in experiment [1] came out at 25 µg/mL (≈ 36.3 µM); in experiment [2] it was 12.5 µg/mL (≈ 18.1 µM); in experiment [3], 25 µg/mL (≈ 36.3 µM); in experiment [5], 50 µg/mL (≈ 72.6 µM).

As for `Cc1cc(C(C)(C)CC(C)(C)C)cc2c1OCCOCCOCc1cc(C(C)(C)C)cc(c1C(=O)O)COCCOCCO2`, the Stimulation in experiment [6] is 0.5%; in experiment [4] it was 1.02%. The minimal inhibitory concentration (MIC) worked out at 3.12 µg/mL (≈ 5.07 µM) in experiment [1], 3.12 µg/mL (≈ 5.07 µM) in experiment [2], 6.25 µg/mL (≈ 10.2 µM) in experiment [3] and 6.25 µg/mL (≈ 10.2 µM) in experiment [5].

Consider `Cc1cc(C(C)(C)CC(C)(C)C)cc2c1OCCOCCOCc1cc(Br)cc(c1C(=O)O)COCCOCCO2`, for which the Stimulation was 0.06% in experiment [6] and 0.53% in experiment [4]. For the same molecule, the values for the MIC in experiment [2], in experiment [3] and in experiment [5] were 6.25 µg/mL (≈ 9.8 µM), 12.5 µg/mL (≈ 19.6 µM) and 12.5 µg/mL (≈ 19.6 µM), respectively.

For the molecule `O=C(O)c1c2cccc1COCCOCCOCCOCCOCCOC2`, the Stimulation in experiment [6] and in experiment [4] was 0% throughout. The MIC in experiment [1], in experiment [2], in experiment [3] and in experiment [5] was over 200 µg/mL in each case.

Consider `CC(C)(C)CC(C)(C)c1cc(Cc2ccccc2)c2c(c1)OCCOCCOCc1cc(C(C)(C)C)cc(c1C(=O)O)COCCOCCO2`, for which the Stimulation worked out at 0.44% in experiment [6] and 0.76% in experiment [4]. Further, the MIC in experiment [1] worked out at 1.56 µg/mL (≈ 2.26 µM); in experiment [2], 3.12 µg/mL (≈ 4.52 µM); in experiment [3], 3.12 µg/mL (≈ 4.52 µM); in experiment [5] it was 3.12 µg/mL (≈ 4.52 µM).

For `Cc1cc(C(C)(C)CC(C)(C)C)cc2c1OCCOCCOCc1cccc(c1C(=O)O)COCCOCCO2`, the Stimulation in experiment [6] was 0.33%; in experiment [4], 0.87%. The results for the MIC in experiment [2], in experiment [3] and in experiment [5] were 12.5 µg/mL (≈ 22.4 µM), 50 µg/mL (≈ 89.5 µM) and 25 µg/mL (≈ 44.7 µM), respectively.

As to `CC(C)(C)CC(C)(C)c1cc(CCc2ccccc2)c2c(c1)OCCOCCOCc1cc(C(C)(C)C)cc(c1C(=O)O)COCCOCCO2`, the figures for the Stimulation in experiment [6] and in experiment [4] were 0.32% and 1.09%, respectively. Moreover, the MIC in experiment [1] turned out to be 1.56 µg/mL (≈ 2.21 µM); in experiment [2] it was 1.56 µg/mL (≈ 2.21 µM); in experiment [3] it was 1.56 µg/mL (≈ 2.21 µM); in experiment [5], 6.25 µg/mL (≈ 8.87 µM).

As to `Cc1cc(C(C)(C)CC(C)(C)C)cc2c1OCCOCCOCCOCc1cc(C(C)(C)C)cc(c1C(=O)O)COCCOCCOCCO2`, the Stimulation in experiment [6] came to 0.11%; in experiment [4], 0.41%. Further, the minimal inhibitory concentration (MIC) in experiment [1] came out at 12.5 µg/mL (≈ 17.8 µM); in experiment [2], 3.12 µg/mL (≈ 4.44 µM); in experiment [3], 6.25 µg/mL (≈ 8.89 µM); in experiment [5] it was 12.5 µg/mL (≈ 17.8 µM).

On to `CC(C)c1cc(C(C)(C)CC(C)(C)C)cc2c1OCCOCCOCc1cc(C(C)(C)C)cc(c1C(=O)O)COCCOCCO2`, for which the Stimulation was 0.43% in experiment [6] and 0.7% in experiment [4]. The MIC in experiment [1] is under 0.39 µg/mL; in experiment [2], 0.78 µg/mL (≈ 1.21 µM); in experiment [3], 0.78 µg/mL (≈ 1.21 µM); in experiment [5], 0.78 µg/mL (≈ 1.21 µM).
